Values after ≈ are worked out from the molar mass of the structure shown.
How the values were obtained:
[1] = Toxicity in Artemia salina (brine shrimp) […]; format: organism-based; settings: in vivo
[2] = test system: Colletotrichum gloeosporioides; assay: Antifungal activity against Colletotrichum gloeosporioides at 28 degC after 48 hr microbroth dilution method; format: functional
Procedure, shortened: (§1)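 Plant-pathogenic fungi isolated from infected plant organs. Fungi grown 18 h in PD medium at 28 ± 0.5 °C and 150 rpm, then diluted to about 1 × 10^6 CFU in PD medium. Compounds at 2 mg/mL DMSO stock, serially diluted in triplicate in PD medium in 96-well plates before the fungal suspension was added. DMSO served as negative control. After 48 h at 28 ± 0.5 °C, MIC taken as the lowest concentration with no visible growth.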

[3] = test system: Fusarium graminearum; assay: Antifungal activity against Fusarium graminearum at 28 degC after 48 hr microbroth dilution method; format: functional
Procedure, shortened: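 Microbroth dilution in PD medium. Fungi were grown 18 h at 28 ± 0.5 °C and 150 rpm, then diluted to about 1 × 10^6 CFU. Compounds (2 mg/mL DMSO stock) were serially diluted in triplicate and fungal suspension added. Incubated 48 h at 28 ± 0.5 °C. MIC was the lowest concentration with no visible growth. Controls: DMSO, carbendazim, hymexazol.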

[4] = test system: Botrytis cinerea; assay: Antifungal activity against Botryotinia fuckeliana at 28 degC after 48 hr microbroth dilution method; format: functional; procedure, shortened: as §1
[5] = test system: Alternaria solani; assay: Antifungal activity against Alternaria solani at 28 degC after 48 hr microbroth dilution method; format: functional; procedure, shortened: as §1
[6] = test system: Fusarium solani; assay: Antifungal activity against Fusarium solani at 28 degC after 48 hr microbroth dilution method; format: functional; procedure, shortened: as §1
[7] = test system: Alternaria alternata; assay: Antifungal activity against Alternaria alternata at 28 degC after 48 hr microbroth dilution method; format: functional; procedure, shortened: as §1
[8] = test system: Fusarium oxysporum f. sp. vasinfectum; assay: Antifungal activity against Fusarium oxysporum f. sp. vasinfectum at 28 degC after 48 hr microbroth dilution method; format: functional; procedure, shortened: as §1
[9] = test system: Fusarium oxysporum f. sp. niveum; assay: Antifungal activity against Fusarium oxysporum f. sp. niveum at 28 degC after 48 hr microbroth dilution method; format: functional; procedure, shortened: as §1
[10] = test system: Mythimna separata; assay: Antifeedant activity against Mythimna separata (Oriental armyworm) larvae assessed as antifeedant index by area of the leaf consumed; format: functional; parameters: concentration or dose not given beside the values
Procedure, shortened: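 Positive control prepared at 10 mg/mL in acetone; leaves treated with acetone alone served as control. Ten treated leaves and 10 larvae per Petri dish lined with moistened filter paper. Held at 25 ± 2 °C, 12L:12D, 65−80% rh. Leaf area consumed recorded after 48 h. AFI = (C − T)/C × 100%, from control and treated areas consumed. Three repetitions.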

Structure (SMILES)	LC50 [1]	MIC [2]	MIC [3]	MIC [4]	MIC [5]	MIC [6]	MIC [7]	MIC [8]	MIC [9]	AFI [10]
C[C@@H]1CN(C)[C@@H]2Cc3c[nH]c4cccc(c34)[C@H]2[C@H]1O [FUMIGACLAVINE B]	> 100 µg/mL	–	–	–	–	–	–	–	–	–
O=c1cc[nH]c(=O)[nH]1 [URACIL]	> 100 µg/mL	–	–	–	–	–	–	–	–	–
COc1ccc2c3c([nH]c2c1)[C@H](C=C(C)C)N1C(=O)[C@@H]2CCCN2C(=O)[C@@]1(O)[C@H]3OC [CYCLOTRYPROSTATIN B]	37.9 µg/mL (≈ 89.1 µM)	12.5 µg/mL (≈ 29.4 µM)	12.5 µg/mL (≈ 29.4 µM)	12.5 µg/mL (≈ 29.4 µM)	12.5 µg/mL (≈ 29.4 µM)	25 µg/mL (≈ 58.8 µM)	12.5 µg/mL (≈ 29.4 µM)	25 µg/mL (≈ 58.8 µM)	12.5 µg/mL (≈ 29.4 µM)	–
C[C@H]1NC(=O)[C@@H](Cc2c[nH]c3ccccc23)n2c1nc1ccccc1c2=O [FUMIQUINAZOLINE G]	78.8 µg/mL (≈ 220 µM)	12.5 µg/mL (≈ 34.9 µM)	12.5 µg/mL (≈ 34.9 µM)	12.5 µg/mL (≈ 34.9 µM)	25 µg/mL (≈ 69.8 µM)	50 µg/mL (≈ 140 µM)	12.5 µg/mL (≈ 34.9 µM)	50 µg/mL (≈ 140 µM)	50 µg/mL (≈ 140 µM)	–
C[C@@H]1NC(=O)CNC1=O	> 100 µg/mL	–	–	–	–	–	–	–	–	–
Cc1cc(O)no1 [HYMEXAZOL]	–	12.5 µg/mL (≈ 126 µM)	12.5 µg/mL (≈ 126 µM)	12.5 µg/mL (≈ 126 µM)	12.5 µg/mL (≈ 126 µM)	50 µg/mL (≈ 505 µM)	12.5 µg/mL (≈ 126 µM)	25 µg/mL (≈ 252 µM)	12.5 µg/mL (≈ 126 µM)	–
O=C1[C@@H]2C[C@@H](O)CN2C(=O)[C@@H]2CCCN12	> 100 µg/mL	–	–	–	–	–	–	–	–	–
O=C1N[C@@H](CO)C(=O)N2CCC[C@@H]12	> 100 µg/mL	–	–	–	–	–	–	–	–	–
COc1ccc2c3c([nH]c2c1)[C@H](CC(C)(C)O)N1C(=O)[C@@H]2CCCN2C(=O)[C@@]1(O)[C@H]3OC	60.7 µg/mL (≈ 137 µM)	6.25 µg/mL (≈ 14.1 µM)	6.25 µg/mL (≈ 14.1 µM)	6.25 µg/mL (≈ 14.1 µM)	6.25 µg/mL (≈ 14.1 µM)	25 µg/mL (≈ 56.4 µM)	6.25 µg/mL (≈ 14.1 µM)	25 µg/mL (≈ 56.4 µM)	12.5 µg/mL (≈ 28.2 µM)	–
CC(C)=CCc1cccc2c(C[C@@H]3NC(=O)[C@H](C)NC3=O)c[nH]c12 [TEREZINE D]	> 100 µg/mL	–	–	–	–	–	–	–	–	–
C[C@@H]1N[C@H]2N(C1=O)c1ccccc1[C@@]2(O)C[C@@H]1C(=O)N[C@@H](C)c2nc3ccccc3c(=O)n21 [FUMIQUINAZOLINE A]	39.7 µg/mL (≈ 89.1 µM)	12.5 µg/mL (≈ 28.1 µM)	12.5 µg/mL (≈ 28.1 µM)	12.5 µg/mL (≈ 28.1 µM)	12.5 µg/mL (≈ 28.1 µM)	50 µg/mL (≈ 112 µM)	12.5 µg/mL (≈ 28.1 µM)	50 µg/mL (≈ 112 µM)	25 µg/mL (≈ 56.1 µM)	45%
CC(=O)O[C@H]1C[C@@]2(C)[C@@H](CC[C@H]3[C@@]4(C)C=CC(=O)[C@@H](C)[C@@H]4[C@H](OC(C)=O)C(=O)[C@@]32C)/C1=C(\CCC=C(C)C)C(=O)O [HELVOLIC ACID]	73.7 µg/mL (≈ 130 µM)	6.25 µg/mL (≈ 11 µM)	6.25 µg/mL (≈ 11 µM)	6.25 µg/mL (≈ 11 µM)	12.5 µg/mL (≈ 22 µM)	50 µg/mL (≈ 87.9 µM)	6.25 µg/mL (≈ 11 µM)	25 µg/mL (≈ 44 µM)	12.5 µg/mL (≈ 22 µM)	7.5%
COc1ccc2c(c1)N[C@@]1(C2=O)[C@H](C=C(C)C)N2C(=O)[C@@H]3CCCN3C(=O)[C@]2(O)[C@H]1O	> 100 µg/mL	–	–	–	–	–	–	–	–	5%
O=C1CNC(=O)[C@H](Cc2ccccc2)N1	> 100 µg/mL	–	–	–	–	–	–	–	–	–
COc1ccc2c3c4n(c2c1)[C@H](C=C(C)C)OOC(C)(C)C[C@@H]4N1C(=O)[C@@H]2CCCN2C(=O)[C@]1(O)[C@H]3O [VERRUCULOGEN]	15.8 µg/mL (≈ 30.9 µM)	6.25 µg/mL (≈ 12.2 µM)	6.25 µg/mL (≈ 12.2 µM)	6.25 µg/mL (≈ 12.2 µM)	12.5 µg/mL (≈ 24.4 µM)	50 µg/mL (≈ 97.7 µM)	6.25 µg/mL (≈ 12.2 µM)	25 µg/mL (≈ 48.9 µM)	12.5 µg/mL (≈ 24.4 µM)	55%
O=C1C[C@@H](O)[C@@H](O)c2cccc(O)c21 (relative stereo)	> 100 µg/mL	–	–	–	–	–	–	–	–	–
O=C1N[C@@H](Cc2ccccc2)C(=O)N2C[C@H](O)C[C@H]12	> 100 µg/mL	–	–	–	–	–	–	–	–	–
C[C@@H]1NC(=O)[C@@H]2CCCN2C1=O	> 100 µg/mL	–	–	–	–	–	–	–	–	–
CC/C=C/[C@H](O)[C@H](O)C1=C(C)C(=O)[C@]2(O1)C(=O)N[C@@](OC)(C(=O)c1ccccc1)[C@H]2O [PSEUROTIN A1]	> 100 µg/mL	–	–	–	–	–	–	–	–	–

From ChEMBL document CHEMBL3045178, “Metabolites from Aspergillus fumigatus, an endophytic fungus associated with Melia azedarach, and their antifungal, antifeedant, and toxic activities” (J Agric Food Chem, 2012)
